Source: ChEMBL document CHEMBL4118097, “Selective Inhibitors of Dual Leucine Zipper Kinase (DLK, MAP3K12) with Activity in a Model of Alzheimer's Disease” (J Med Chem, 2017)

Columns and labels:
[1] = biological target: Serine/threonine-protein kinase B-raf (Homo sapiens) (UniProt P15056); test: Inhibition of B-Raf (unknown origin) at 1 uM by FRET assay relative to control
[2] = biological target: Calcium/calmodulin-dependent protein kinase kinase 2 (Homo sapiens) (UniProt Q96RR4); test: Inhibition of recombinant full length GST-tagged human CAMKK2 expressed in baculovirus expression system at 1 uM by FRET assay relative to control
In short: (§1)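 Single-concentration screen at 1 μM in Life Technologies SelectScreen, across a 220-kinase panel. Z′-LYTE format measures phosphorylation of a labeled peptide by FRET. Results are reported as percent inhibition.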

[3] = biological target: Serine/threonine-protein kinase Sgk2 (Homo sapiens) (UniProt Q9HBY8); test: Inhibition of recombinant full length GST-tagged human SGK2 catalytic domain (54 to 427 residues) expressed in baculovirus expression system at 1 uM by FRET assay relative to control; in short: as §1
[4] = biological target: Peroxisome proliferator-activated receptor alpha (Homo sapiens) (UniProt Q07869); test: Binding affinity to recombinant human PPARalpha at 10 uM relative to control
In short: (§2)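 Broad radioligand-binding and enzyme screening panel covering 42 targets (biogenic amine and neuropeptide receptors, ion channels, neurotransmitter transporters, acetylcholinesterase). Single test concentration of 10 μM. Results expressed as binding relative to control, with a hit defined as >50% of control.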

[5] = biological target: Dual specificity protein kinase CLK3 (Homo sapiens) (UniProt P49761); test: Inhibition of full length recombinant GST-tagged human CLK3 expressed in baculovirus expression system at 1 uM by FRET assay relative to control
[6] = biological target: Protein kinase C delta type (Homo sapiens) (UniProt Q05655); test: Inhibition of recombinant full length human PKCdelta expressed in baculovirus expression system at 1 uM by FRET assay relative to control
[7] = biological target: Rho-associated protein kinase 1 (Homo sapiens) (UniProt Q13464); test: Inhibition of recombinant N-terminal GST-tagged human ROCK1 catalytic domain (1 to 535 residues) expressed in baculovirus expression system at 1 uM by FRET assay relative to control; in short: as §1
[8] = biological target: Receptor-type tyrosine-protein kinase FLT3 (Homo sapiens) (UniProt P36888); test: Inhibition of recombinant His-tagged human FLT3 cytoplasmic domain expressed in baculovirus expression system at 1 uM by FRET assay relative to control
In short: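 Single-point screen at 1 μM compound in a 220-kinase panel run by Life Technologies (SelectScreen). Z′-LYTE format: phosphorylation of a labeled peptide substrate read by FRET. Values are reported as percent inhibition.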

[9] = biological target: Beta-adrenergic receptor kinase 1 (Homo sapiens) (UniProt P25098); test: Inhibition of recombinant full length His-tagged human GRK2 expressed in baculovirus expression system at 1 uM by FRET relative to control
[10] = biological target: Dual specificity mitogen-activated protein kinase kinase 3 (Homo sapiens) (UniProt P46734); test: Inhibition of recombinant full length GST-tagged human MEK3 expressed in baculovirus expression system at 1 uM by FRET assay relative to control; in short: as §1
[11] = biological target: Glycogen synthase kinase-3 beta (Homo sapiens) (UniProt P49841); test: Inhibition of recombinant full length His-tagged human GSK3beta expressed in baculovirus expression system at 1 uM by FRET relative to control
[12] = biological target: Beta-2 adrenergic receptor (Homo sapiens) (UniProt P07550); test: Binding affinity to recombinant human beta2 adrenergic receptor at 10 uM relative to control; in short: as §2
[13] = biological target: MAP/microtubule affinity-regulating kinase 3 (Homo sapiens) (UniProt P27448); test: Inhibition of recombinant full length GST-tagged human MARK3 expressed in baculovirus expression system at 1 uM by FRET assay relative to control; in short: as §1
[14] = biological target: Tyrosine-protein kinase SYK (Homo sapiens) (UniProt P43405); test: Inhibition of recombinant full length N-terminal GST-tagged human Syk cytoplasmic domain expressed in baculovirus expression system at 1 uM by FRET assay relative to control
[15] = biological target: SRSF protein kinase 1 (Homo sapiens) (UniProt Q96SB4); test: Inhibition of recombinant full length His-tagged human SRPK1 expressed in baculovirus expression system at 1 uM by FRET assay relative to control
[16] = system: RAF proto-oncogene serine/threonine-protein kinase (Homo sapiens), P04049 [Y340D,Y341D]; test: Inhibition of recombinant N-terminal GST-tagged human RAF1 catalytic domain (306 to 648 residues) Y340D/Y341D double mutant expressed in baculovirus expression system at 1 uM by FRET assay relative to control
In short: (§3)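 Part of a 220-kinase panel run at a single concentration of 1 μM. Z′-LYTE format: phosphorylation of a labelled peptide read by FRET. Values reported as percent inhibition.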

[17] = biological target: G protein-coupled receptor kinase 3 (Homo sapiens) (UniProt P35626); test: Inhibition of recombinant full length GST-tagged human GRK3 expressed in baculovirus expression system at 1 uM by FRET relative to control; in short: as §1
[18] = biological target: Bone morphogenetic protein receptor type-1A (Homo sapiens) (UniProt P36894); test: Inhibition of recombinant full length N-terminal GST-tagged human BMPR1A catalytic domain expressed in insect cells at 1 uM by FRET assay relative to control
[19] = biological target: Tyrosine-protein kinase ITK/TSK (Homo sapiens) (UniProt Q08881); test: Inhibition of recombinant full length GST-tagged human ITK cytoplasmic domain (473 to end residues) expressed in baculovirus expression system at 1 uM by FRET relative to control; in short: as §1
[20] = biological target: Tyrosine-protein kinase Srms (Homo sapiens) (UniProt Q9H3Y6); test: Inhibition of recombinant full length GST-tagged human Srm cytoplasmic domain expressed in baculovirus expression system at 1 uM by FRET assay relative to control; in short: as §3
[21] = biological target: cAMP-dependent protein kinase catalytic subunit PRKX (Homo sapiens) (UniProt P51817); test: Inhibition of full length GST-tagged human PRKX expressed in Escherichia coli at 1 uM by FRET assay relative to control
[22] = biological target: Calcium/calmodulin-dependent protein kinase kinase 1 (Homo sapiens) (UniProt Q8N5S9); test: Inhibition of recombinant full length His-tagged human CAMKK1 expressed in baculovirus expression system at 1 uM by FRET assay relative to control
[23] = biological target: High affinity nerve growth factor receptor (Homo sapiens, UniProt P04629); test: Inhibition of recombinant His-tagged human TrkA cytoplasmic domain (441 to 796 residues) expressed in baculovirus expression system at 1 uM by FRET assay relative to control; in short: as §1
[24] = biological target: RAC-beta serine/threonine-protein kinase (Homo sapiens) (UniProt P31751); test: Inhibition of recombinant full length His-tagged human AKT2 expressed in baculovirus expression system at 1 uM by FRET assay relative to control
[25] = biological target: Serine/threonine-protein kinase 4 (Homo sapiens) (UniProt Q13043); test: Inhibition of recombinant full length GST-tagged human MST1 expressed in baculovirus at 1 uM by FRET assay relative to control; in short: as §1
[26] = biological target: Proto-oncogene tyrosine-protein kinase Src (Homo sapiens) (UniProt P12931); test: Inhibition of recombinant full length C-terminal His-tagged human Src cytoplasmic domain expressed in baculovirus expression system at 1 uM by FRET assay relative to control; in short: as §1

Chain of Serine/threonine-protein kinase B-raf (Homo sapiens) (P15056 whole entry): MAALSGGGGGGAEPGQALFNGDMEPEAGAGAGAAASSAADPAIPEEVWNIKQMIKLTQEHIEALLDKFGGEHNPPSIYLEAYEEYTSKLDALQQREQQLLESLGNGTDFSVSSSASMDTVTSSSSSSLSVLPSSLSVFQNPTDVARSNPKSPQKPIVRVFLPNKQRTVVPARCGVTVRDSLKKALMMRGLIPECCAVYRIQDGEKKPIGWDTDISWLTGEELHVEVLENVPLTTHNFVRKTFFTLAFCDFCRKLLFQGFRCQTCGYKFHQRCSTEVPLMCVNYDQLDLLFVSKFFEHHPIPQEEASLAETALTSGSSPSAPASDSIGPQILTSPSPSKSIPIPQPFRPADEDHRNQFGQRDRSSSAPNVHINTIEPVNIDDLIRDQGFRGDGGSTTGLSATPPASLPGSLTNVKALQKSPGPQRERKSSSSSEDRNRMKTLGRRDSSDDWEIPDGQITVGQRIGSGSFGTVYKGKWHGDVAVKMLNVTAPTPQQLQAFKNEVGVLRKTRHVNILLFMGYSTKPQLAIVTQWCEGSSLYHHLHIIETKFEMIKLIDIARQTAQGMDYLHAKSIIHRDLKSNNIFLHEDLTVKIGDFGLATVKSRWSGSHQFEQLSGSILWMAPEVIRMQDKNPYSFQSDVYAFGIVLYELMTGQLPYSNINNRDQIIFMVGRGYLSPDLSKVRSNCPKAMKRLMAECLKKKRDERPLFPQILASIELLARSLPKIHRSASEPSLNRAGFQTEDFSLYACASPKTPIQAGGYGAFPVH
Chain of Beta-adrenergic receptor kinase 1 (Homo sapiens) (P25098 whole entry): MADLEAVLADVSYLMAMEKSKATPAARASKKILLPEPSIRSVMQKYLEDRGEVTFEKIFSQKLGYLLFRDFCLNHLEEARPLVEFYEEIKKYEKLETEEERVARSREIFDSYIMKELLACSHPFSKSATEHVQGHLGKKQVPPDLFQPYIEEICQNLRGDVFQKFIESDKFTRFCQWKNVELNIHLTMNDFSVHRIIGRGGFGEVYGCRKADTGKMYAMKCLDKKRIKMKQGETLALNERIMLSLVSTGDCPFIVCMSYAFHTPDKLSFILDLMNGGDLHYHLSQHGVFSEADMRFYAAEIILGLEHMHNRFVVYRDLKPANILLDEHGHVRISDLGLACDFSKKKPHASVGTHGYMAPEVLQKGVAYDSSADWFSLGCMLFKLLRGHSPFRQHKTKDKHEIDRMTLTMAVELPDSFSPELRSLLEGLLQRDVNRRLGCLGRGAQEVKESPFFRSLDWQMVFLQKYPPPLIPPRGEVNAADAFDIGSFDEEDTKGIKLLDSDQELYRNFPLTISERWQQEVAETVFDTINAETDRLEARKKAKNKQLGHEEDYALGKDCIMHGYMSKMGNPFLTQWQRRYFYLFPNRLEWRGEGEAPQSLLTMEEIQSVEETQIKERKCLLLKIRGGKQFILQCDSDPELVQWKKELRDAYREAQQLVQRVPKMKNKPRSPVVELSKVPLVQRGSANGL
Chain of Serine/threonine-protein kinase 4 (Homo sapiens) (Q13043 whole entry, the tested form may be a part): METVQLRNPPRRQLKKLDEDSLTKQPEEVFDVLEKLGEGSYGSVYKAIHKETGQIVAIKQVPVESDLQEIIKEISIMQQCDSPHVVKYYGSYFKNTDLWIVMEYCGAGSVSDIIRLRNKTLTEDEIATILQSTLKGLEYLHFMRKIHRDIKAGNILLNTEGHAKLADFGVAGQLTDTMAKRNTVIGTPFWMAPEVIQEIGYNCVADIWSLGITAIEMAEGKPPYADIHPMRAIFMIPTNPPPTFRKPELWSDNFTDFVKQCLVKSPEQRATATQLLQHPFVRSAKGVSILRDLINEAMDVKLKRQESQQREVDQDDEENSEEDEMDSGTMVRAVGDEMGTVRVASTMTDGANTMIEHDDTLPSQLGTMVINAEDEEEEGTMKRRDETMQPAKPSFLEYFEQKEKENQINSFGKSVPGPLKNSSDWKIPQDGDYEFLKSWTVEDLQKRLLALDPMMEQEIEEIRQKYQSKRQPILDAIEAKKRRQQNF
Chain of SRSF protein kinase 1 (Homo sapiens) (Q96SB4 whole entry, the tested form may be a part): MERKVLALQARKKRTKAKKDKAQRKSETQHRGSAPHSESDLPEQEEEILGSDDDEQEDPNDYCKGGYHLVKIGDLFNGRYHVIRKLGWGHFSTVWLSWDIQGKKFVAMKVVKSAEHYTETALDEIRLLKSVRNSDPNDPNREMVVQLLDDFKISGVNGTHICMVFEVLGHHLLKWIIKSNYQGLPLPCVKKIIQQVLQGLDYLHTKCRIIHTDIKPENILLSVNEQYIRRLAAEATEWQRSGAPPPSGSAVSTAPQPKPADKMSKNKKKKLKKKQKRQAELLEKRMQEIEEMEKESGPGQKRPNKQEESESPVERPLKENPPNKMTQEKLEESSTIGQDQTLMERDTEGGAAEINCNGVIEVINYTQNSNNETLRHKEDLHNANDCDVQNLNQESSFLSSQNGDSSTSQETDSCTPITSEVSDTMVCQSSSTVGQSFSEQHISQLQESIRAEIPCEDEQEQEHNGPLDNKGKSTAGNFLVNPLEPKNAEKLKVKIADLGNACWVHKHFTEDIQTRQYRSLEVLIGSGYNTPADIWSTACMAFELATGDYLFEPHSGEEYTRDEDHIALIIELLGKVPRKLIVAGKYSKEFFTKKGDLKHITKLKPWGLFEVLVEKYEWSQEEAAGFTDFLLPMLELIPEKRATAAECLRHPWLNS
Chain of MAP/microtubule affinity-regulating kinase 3 (Homo sapiens) (P27448 whole entry, looked up, the tested form may be a part): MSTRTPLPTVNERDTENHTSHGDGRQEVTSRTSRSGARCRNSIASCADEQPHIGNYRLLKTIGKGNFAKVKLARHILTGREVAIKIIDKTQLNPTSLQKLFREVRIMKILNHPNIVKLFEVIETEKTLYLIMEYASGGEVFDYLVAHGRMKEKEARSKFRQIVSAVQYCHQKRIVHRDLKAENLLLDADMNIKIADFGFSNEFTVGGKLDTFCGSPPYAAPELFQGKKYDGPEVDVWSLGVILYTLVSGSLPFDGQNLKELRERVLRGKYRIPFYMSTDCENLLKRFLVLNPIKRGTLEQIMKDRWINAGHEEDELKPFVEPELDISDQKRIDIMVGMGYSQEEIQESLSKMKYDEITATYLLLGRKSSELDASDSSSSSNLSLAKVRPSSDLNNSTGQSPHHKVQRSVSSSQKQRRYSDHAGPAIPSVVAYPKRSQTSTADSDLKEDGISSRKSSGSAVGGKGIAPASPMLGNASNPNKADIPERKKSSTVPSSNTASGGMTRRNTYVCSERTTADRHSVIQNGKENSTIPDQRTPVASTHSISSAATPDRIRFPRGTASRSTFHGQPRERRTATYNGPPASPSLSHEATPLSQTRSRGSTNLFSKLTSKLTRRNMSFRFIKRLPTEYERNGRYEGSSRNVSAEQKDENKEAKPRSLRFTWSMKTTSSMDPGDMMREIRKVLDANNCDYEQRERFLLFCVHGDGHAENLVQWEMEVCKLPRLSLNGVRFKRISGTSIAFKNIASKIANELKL
Chain of Rho-associated protein kinase 1 (Homo sapiens) (Q13464 2-1354 limits assumed): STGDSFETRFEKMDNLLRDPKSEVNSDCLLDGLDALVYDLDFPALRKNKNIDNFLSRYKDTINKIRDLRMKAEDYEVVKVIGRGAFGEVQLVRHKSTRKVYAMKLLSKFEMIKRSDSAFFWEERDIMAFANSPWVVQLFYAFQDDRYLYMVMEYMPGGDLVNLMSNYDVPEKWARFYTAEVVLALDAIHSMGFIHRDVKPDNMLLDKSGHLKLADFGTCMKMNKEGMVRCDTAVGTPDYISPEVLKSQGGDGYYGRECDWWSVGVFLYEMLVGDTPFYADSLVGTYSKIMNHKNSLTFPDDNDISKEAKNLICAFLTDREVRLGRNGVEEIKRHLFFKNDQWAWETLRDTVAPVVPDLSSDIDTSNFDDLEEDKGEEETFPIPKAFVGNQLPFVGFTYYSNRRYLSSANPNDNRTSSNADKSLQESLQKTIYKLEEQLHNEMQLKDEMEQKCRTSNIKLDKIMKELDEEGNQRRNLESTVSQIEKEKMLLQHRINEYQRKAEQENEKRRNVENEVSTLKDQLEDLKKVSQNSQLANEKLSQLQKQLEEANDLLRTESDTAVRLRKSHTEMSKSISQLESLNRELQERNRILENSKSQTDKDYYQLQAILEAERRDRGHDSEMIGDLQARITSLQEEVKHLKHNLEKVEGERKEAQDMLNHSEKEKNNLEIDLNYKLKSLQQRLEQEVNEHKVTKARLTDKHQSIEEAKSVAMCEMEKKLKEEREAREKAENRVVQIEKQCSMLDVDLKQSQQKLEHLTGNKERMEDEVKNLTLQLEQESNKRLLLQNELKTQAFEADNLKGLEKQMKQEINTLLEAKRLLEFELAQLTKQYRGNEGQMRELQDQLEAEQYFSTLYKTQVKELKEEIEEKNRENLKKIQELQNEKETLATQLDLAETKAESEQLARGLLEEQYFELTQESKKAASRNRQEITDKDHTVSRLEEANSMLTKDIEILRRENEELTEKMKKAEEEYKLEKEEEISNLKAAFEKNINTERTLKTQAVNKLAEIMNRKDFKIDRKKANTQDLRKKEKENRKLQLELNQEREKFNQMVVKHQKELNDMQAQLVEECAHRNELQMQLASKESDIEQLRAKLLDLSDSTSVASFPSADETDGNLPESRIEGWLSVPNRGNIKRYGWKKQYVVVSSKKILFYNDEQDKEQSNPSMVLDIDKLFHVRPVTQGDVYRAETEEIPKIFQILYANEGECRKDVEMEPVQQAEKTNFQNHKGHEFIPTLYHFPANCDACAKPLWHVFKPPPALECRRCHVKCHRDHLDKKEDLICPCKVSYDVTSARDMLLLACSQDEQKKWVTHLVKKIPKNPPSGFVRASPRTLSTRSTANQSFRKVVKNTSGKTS
Chain of Dual specificity mitogen-activated protein kinase kinase 3 (Homo sapiens) (P46734 whole entry): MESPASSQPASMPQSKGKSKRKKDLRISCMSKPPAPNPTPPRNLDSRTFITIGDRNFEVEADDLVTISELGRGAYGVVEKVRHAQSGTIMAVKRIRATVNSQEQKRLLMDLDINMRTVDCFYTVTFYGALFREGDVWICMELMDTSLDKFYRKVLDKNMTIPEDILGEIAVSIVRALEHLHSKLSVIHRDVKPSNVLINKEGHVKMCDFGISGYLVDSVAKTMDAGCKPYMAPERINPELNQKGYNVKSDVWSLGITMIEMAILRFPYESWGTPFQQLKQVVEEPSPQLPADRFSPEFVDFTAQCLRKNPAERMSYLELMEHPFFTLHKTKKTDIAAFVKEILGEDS

| Structure (SMILES) | inhibition [1] | inhibition [2] | inhibition [3] | Activity [4] | inhibition [5] | inhibition [6] | inhibition [7] | inhibition [8] | inhibition [9] | inhibition [10] | inhibition [11] | Activity [12] | inhibition [13] | inhibition [14] | inhibition [15] | inhibition [16] | inhibition [17] | inhibition [18] | inhibition [19] | inhibition [20] | also measured |
| --- | --- | --- | --- | --- | --- | --- | --- | --- | --- | --- | --- | --- | --- | --- | --- | --- | --- | --- | --- | --- | --- |
| CC(C)n1nc(-c2cnc(N)c(OC(F)(F)F)c2)cc1[C@H]1[C@@H]2CN(C3COC3)C[C@@H]21 | 3.7% | 1.5% | 2.7% | > 50% | 5.9% | 0.9% | 8.8% | 52.5% | -2.5% | 3.6% | 11.3% | > 50% | 16.8% | 26.8% | 1% | -1.9% | -2.3% | -2.3% | 10.9% | -2.5% | inhibition [21]: -2.9%; inhibition [22]: -7.5%; inhibition [23]: 67.1%; inhibition [24]: 3.1%; inhibition [25]: 3.5%; inhibition [26]: 23.8% |
| Nc1ncc(-c2cc([C@H]3[C@@H]4CN(C5COC5)C[C@@H]43)n(CC3CC3)n2)cc1C(F)(F)F | 1.8% | 8.7% | 0.3% | > 50% | -3.6% | -0.7% | -7.4% | 66.5% | 2.1% | -2.7% | 1.3% | > 50% | 14.1% | 30.6% | -1.7% | 4% | 0.5% | 1.5% | 0.8% | 4% | inhibition [21]: -7.2%; inhibition [22]: -0.3%; inhibition [23]: 56.1%; inhibition [24]: -0.3%; inhibition [25]: -8.7%; inhibition [26]: 22% |
